Measurements from ChEMBL document CHEMBL5058577, “EUbOPEN Chemogenomics Library 2 (Multiplex)” (2022).

Tested on: HEK-293T
Test: Multiplex assay against HEK293T
Assay type: toxicity, cell-based
Conditions: human
Summary of the method: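 With compound added, live cells were imaged on a CQ1 microscope at 37°C and 5% CO2; staining with Hoechst33342, BioTracker Green Microtubule Cytoskeleton Dye, MitoTracker Red and Annexin V Alexa Fluor 680 had been done at seeding. The CellPathfinder machine-learning gating scheme split cells into Hoechst high-intensity objects or normal cells, normal cells into healthy, pyknosed or fragmented nuclei, and pyknosed cells into mitotic or apoptotic. The tubulin, mitochondrial-mass and membrane-permeability phenotypes are per cents of healthy-nucleus cells.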

[1] = 12 h, 1 µM, compound concentration 1 uM, replicate 1
[2] = 12 h, 1 µM, compound concentration 1 uM, replicate 2
[3] = 12 h, 10 µM, compound concentration 10 uM, replicate 1
[4] = 12 h, 10 µM, compound concentration 10 uM, replicate 2
[5] = 24 h, 1 µM, compound concentration 1 uM, replicate 1
[6] = 24 h, 1 µM, compound concentration 1 uM, replicate 2
[7] = 24 h, 10 µM, compound concentration 10 uM, replicate 1
[8] = 24 h, 10 µM, compound concentration 10 uM, replicate 2
[9] = 48 h, 1 µM, compound concentration 1 uM, replicate 1
[10] = 48 h, 1 µM, compound concentration 1 uM, replicate 2
[11] = 48 h, 10 µM, compound concentration 10 uM, replicate 1
[12] = 48 h, 10 µM, compound concentration 10 uM, replicate 2

## C[C@@H]1CC(=O)Nc2cccc(-c3ccc4c(c3)c(-c3cnn(C)c3)nn4C)c2N1
[1]
  Population Apoptotic (%): 36%
  Population Fragmented Nuclei (%): 7%
  Population Healthy Nuclei (%): 76%
  Population Hoechst High Intensity Objects (%): 7%
  Population Membrane Permeable-Phenotype (%): 0%
  Population Mitochondria Different-Phenotype (%): 51%
  Population Mitotic Cells (%): 63%
  Population Normal (%): 92%
  Population Pyknosed Nuclei (%): 16%
  Population Tubulin-Different-Phenotype (%): 39%
  Total Cell Count: 305
[2]
  Population Apoptotic (%): 60%
  Population Fragmented Nuclei (%): 5%
  Population Healthy Nuclei (%): 77%
  Population Mitochondria Different-Phenotype (%): 65%
  Population Mitotic Cells (%): 39%
  Population Tubulin-Different-Phenotype (%): 26%
  Total Cell Count: 349
[3]
  Population Apoptotic (%): 49%
  Population Fragmented Nuclei (%): 8%
  Population Healthy Nuclei (%): 74%
  Population Hoechst High Intensity Objects (%): 5%
  Population Membrane Permeable-Phenotype (%): 0%
  Population Mitochondria Different-Phenotype (%): 72%
  Population Mitotic Cells (%): 50%
  Population Normal (%): 94%
  Population Pyknosed Nuclei (%): 17%
  Population Tubulin-Different-Phenotype (%): 62%
  Total Cell Count: 384
[4]
  Population Apoptotic (%): 38%
  Population Fragmented Nuclei (%): 5%
  Population Healthy Nuclei (%): 77%
  Population Hoechst High Intensity Objects (%): 12%
  Population Mitochondria Different-Phenotype (%): 86%
  Population Mitotic Cells (%): 62%
  Population Normal (%): 87%
  Population Pyknosed Nuclei (%): 16%
  Population Tubulin-Different-Phenotype (%): 56%
  Total Cell Count: 345
[5]
  Population Apoptotic (%): 38%
  Population Fragmented Nuclei (%): 10%
  Population Healthy Nuclei (%): 74%
  Population Hoechst High Intensity Objects (%): 7%
  Population Membrane Permeable-Phenotype (%): 0%
  Population Mitochondria Different-Phenotype (%): 37%
  Population Mitotic Cells (%): 61%
  Population Normal (%): 92%
  Population Pyknosed Nuclei (%): 14%
  Population Tubulin-Different-Phenotype (%): 20%
  Total Cell Count: 395
[6]
  Population Apoptotic (%): 50%
  Population Fragmented Nuclei (%): 8%
  Population Healthy Nuclei (%): 79%
  Population Hoechst High Intensity Objects (%): 6%
  Population Mitochondria Different-Phenotype (%): 48%
  Population Mitotic Cells (%): 50%
  Population Normal (%): 93%
  Population Pyknosed Nuclei (%): 11%
  Population Tubulin-Different-Phenotype (%): 16%
  Total Cell Count: 422
[7]
  Population Apoptotic (%): 43%
  Population Fragmented Nuclei (%): 9%
  Population Healthy Nuclei (%): 76%
  Population Hoechst High Intensity Objects (%): 2%
  Population Membrane Permeable-Phenotype (%): 0%
  Population Mitochondria Different-Phenotype (%): 62%
  Population Mitotic Cells (%): 56%
  Population Normal (%): 97%
  Population Pyknosed Nuclei (%): 13%
  Population Tubulin-Different-Phenotype (%): 37%
  Total Cell Count: 472
[8]
  Population Apoptotic (%): 57%
  Population Fragmented Nuclei (%): 8%
  Population Healthy Nuclei (%): 72%
  Population Hoechst High Intensity Objects (%): 5%
  Population Mitochondria Different-Phenotype (%): 68%
  Population Mitotic Cells (%): 42%
  Population Normal (%): 94%
  Population Pyknosed Nuclei (%): 19%
  Population Tubulin-Different-Phenotype (%): 28%
  Total Cell Count: 381
[9]
  Population Apoptotic (%): 33%
  Population Fragmented Nuclei (%): 11%
  Population Healthy Nuclei (%): 80%
  Population Hoechst High Intensity Objects (%): 1%
  Population Membrane Permeable-Phenotype (%): 0%
  Population Mitochondria Different-Phenotype (%): 23%
  Population Mitotic Cells (%): 66%
  Population Normal (%): 98%
  Population Pyknosed Nuclei (%): 7%
  Population Tubulin-Different-Phenotype (%): 13%
  Total Cell Count: 627
[10]
  Population Apoptotic (%): 30%
  Population Fragmented Nuclei (%): 9%
  Population Healthy Nuclei (%): 81%
  Population Hoechst High Intensity Objects (%): 2%
  Population Mitochondria Different-Phenotype (%): 30%
  Population Mitotic Cells (%): 69%
  Population Normal (%): 97%
  Population Pyknosed Nuclei (%): 9%
  Total Cell Count: 593
[11]
  Population Apoptotic (%): 43%
  Population Fragmented Nuclei (%): 13%
  Population Healthy Nuclei (%): 80%
  Population Hoechst High Intensity Objects (%): 4%
  Population Membrane Permeable-Phenotype (%): 0%
  Population Mitochondria Different-Phenotype (%): 44%
  Population Mitotic Cells (%): 56%
  Population Normal (%): 95%
  Population Pyknosed Nuclei (%): 6%
  Population Tubulin-Different-Phenotype (%): 16%
  Total Cell Count: 636
[12]
  Population Apoptotic (%): 42%
  Population Fragmented Nuclei (%): 12%
  Population Healthy Nuclei (%): 78%
  Population Hoechst High Intensity Objects (%): 2%
  Population Mitochondria Different-Phenotype (%): 53%
  Population Mitotic Cells (%): 57%
  Population Normal (%): 97%
  Population Pyknosed Nuclei (%): 9%
  Population Tubulin-Different-Phenotype (%): 20%
  Total Cell Count: 521
